For data set [1], the species on record is Rattus norvegicus. Nature of the data set: (§1) Lysozyme-conjugated prodrugs: in vitro stability at pH 5. It counts as functional. The method, boiled down:
(§2)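 Conjugate incubated 24 h in pH 5.0 buffer, pH 7.4 buffer, or plasma buffered at pH 7.4. Samples were deproteinized with ACN, MeOH or 2 N HCl, centrifuged, and analyzed by RP-HPLC against an internal standard. Release is % parent drug = parent/(parent + derivative) from IS-normalized peak-area ratios, mean of at least two separate incubations.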

Data set [2] is filed under the species Rattus norvegicus. Nature of the data set: (§3) Lysozyme-conjugated prodrugs: in vitro stability at pH 7.4. It counts as functional. The method, boiled down:
as §2

For data set [3], the species on record is Rattus norvegicus. The data set is described as §1. The format is ADME. The essentials: as §2
Data set [4] is filed under the species Rattus norvegicus. Described as §3. It counts as functional. The essentials:
as §2
This is another data set of the same source.

The structures appear in SMILES notation. Peptide text beside a SMILES is read from it. * marks the point of attachment. Cbz = O=C(OCc1ccccc1)* A value given as a limit tells only on which side of the number the result lay.

With `COc1ccc2c(c1)c(CC(=O)N[C@@H](CCC(=O)O)C(=O)O)c(C)n2C(=O)c1ccc(Cl)cc1`, the Drug release in the data set filed under Rattus norvegicus [1], in the data set listed under Rattus norvegicus [2], in the data set listed under Rattus norvegicus [3] and in the data set filed under Rattus norvegicus [4] was 0% each time.

Take `COc1ccc2cc(C(C)C(=O)NCC(=O)O)ccc2c1` (stereo unspecified): the Drug release in the data set listed under Rattus norvegicus [1], in the data set filed under Rattus norvegicus [2], in the data set listed under Rattus norvegicus [3] and in the data set listed under Rattus norvegicus [4] was 0% in each case.

Regarding `COc1ccc2c(c1)c(CC(=O)N[C@@H](Cc1ccccc1)C(=O)O)c(C)n2C(=O)c1ccc(Cl)cc1`, the Drug release in the data set filed under Rattus norvegicus [1], in the data set filed under Rattus norvegicus [2], in the data set filed under Rattus norvegicus [3] and in the data set listed under Rattus norvegicus [4] was 0% each time.

Consider `C[C@H](NC(=O)OCc1ccccc1)C(=O)N1CCC[C@H]1C(=O)N[C@@H](Cc1ccccc1)C(=O)O` (Cbz-Ala-Pro-Phe-OH), for which the Drug release in the data set filed under Rattus norvegicus [1] was 0%; in the data set listed under Rattus norvegicus [2], 96%; in the data set filed under Rattus norvegicus [3], 0%; in the data set listed under Rattus norvegicus [4], 0%.

Turning to `CC(C)C[C@H](N)C(=O)Nc1nc2nc(N)nc(N)c2nc1-c1ccccc1`, the Drug release in the data set listed under Rattus norvegicus [1] is listed as under 5%; in the data set listed under Rattus norvegicus [2] it was under 5%; in the data set filed under Rattus norvegicus [3], 0%; in the data set filed under Rattus norvegicus [4] it was 0%.

`COc1ccc2c(c1)c(CC(=O)NCC(=O)O)c(C)n2C(=O)c1ccc(Cl)cc1`: the Drug release in the data set listed under Rattus norvegicus [1], in the data set filed under Rattus norvegicus [2], in the data set filed under Rattus norvegicus [3] and in the data set filed under Rattus norvegicus [4] was 0% in each case.

Turning to `CC(C)C[C@H](N)C(=O)Nc1nc(N)c2nc(-c3ccccc3)c(N)nc2n1`, the Drug release in the data set listed under Rattus norvegicus [1] is given as under 5%; in the data set listed under Rattus norvegicus [2], under 5%; in the data set listed under Rattus norvegicus [3], 0%; in the data set filed under Rattus norvegicus [4] it was 0%.

Take `COc1ccc2cc(C(C)C(=O)N[C@@H](CCC(=O)O)C(=O)O)ccc2c1` (stereo partly specified): the Drug release in the data set filed under Rattus norvegicus [1], in the data set filed under Rattus norvegicus [2], in the data set listed under Rattus norvegicus [3] and in the data set listed under Rattus norvegicus [4] was 0% in each case.

On to `N=C(N)NCCC[C@H](NC(=O)c1ccccc1)C(=O)O`, for which the Drug release in the data set listed under Rattus norvegicus [1], in the data set filed under Rattus norvegicus [2], in the data set filed under Rattus norvegicus [3] and in the data set listed under Rattus norvegicus [4] was 0% throughout.

Take `COc1ccc2c(c1)c(CC(=O)N[C@@H](Cc1c[nH]c3ccccc13)C(=O)O)c(C)n2C(=O)c1ccc(Cl)cc1`: the Drug release in the data set filed under Rattus norvegicus [1], in the data set listed under Rattus norvegicus [2], in the data set listed under Rattus norvegicus [3] and in the data set listed under Rattus norvegicus [4] was 0% in each case.

For `O=C(N[C@@H](Cc1c[nH]c2ccccc12)C(=O)O)c1ccccc1`, the Drug release in the data set filed under Rattus norvegicus [1], in the data set listed under Rattus norvegicus [2], in the data set listed under Rattus norvegicus [3] and in the data set filed under Rattus norvegicus [4] was 0% each time.

For the molecule `CC(C)C[C@H](N)C(=O)Nc1nc(N)nc2nc(N)c(-c3ccccc3)nc12`, the Drug release in the data set filed under Rattus norvegicus [1], in the data set listed under Rattus norvegicus [2], in the data set filed under Rattus norvegicus [3] and in the data set filed under Rattus norvegicus [4] was 0% each time.

Take `COc1ccc2cc(C(C)C(=O)N[C@@H](Cc3ccc(O)cc3)C(=O)O)ccc2c1` (stereo partly specified): the Drug release in the data set filed under Rattus norvegicus [1], in the data set filed under Rattus norvegicus [2], in the data set filed under Rattus norvegicus [3] and in the data set listed under Rattus norvegicus [4] was 0% each time.

Take `O=C(N[C@@H](Cc1ccccc1)C(=O)O)c1ccccc1`: the Drug release in the data set filed under Rattus norvegicus [1], in the data set listed under Rattus norvegicus [2], in the data set filed under Rattus norvegicus [3] and in the data set filed under Rattus norvegicus [4] was 0% in each case.

Take `COc1ccc2c(c1)c(CC(=O)NCCCC[C@H](NC(=O)OCc1ccccc1)C(=O)O)c(C)n2C(=O)c1ccc(Cl)cc1`: the Drug release in the data set listed under Rattus norvegicus [1], in the data set filed under Rattus norvegicus [2], in the data set filed under Rattus norvegicus [3] and in the data set filed under Rattus norvegicus [4] was 0% in each case.

As for `CC(C)C[C@H](NC(=O)c1ccccc1)C(=O)O`, the Drug release in the data set filed under Rattus norvegicus [1], in the data set listed under Rattus norvegicus [2], in the data set listed under Rattus norvegicus [3] and in the data set listed under Rattus norvegicus [4] was 0% each time.

`O=C(N[C@@H](Cc1ccc(O)cc1)C(=O)O)c1ccccc1`: the Drug release in the data set listed under Rattus norvegicus [1], in the data set listed under Rattus norvegicus [2], in the data set filed under Rattus norvegicus [3] and in the data set listed under Rattus norvegicus [4] was 0% throughout.

Regarding `COc1ccc2c(c1)c(CC(=O)N[C@@H](CC(C)C)C(=O)O)c(C)n2C(=O)c1ccc(Cl)cc1`, the Drug release in the data set listed under Rattus norvegicus [1], in the data set filed under Rattus norvegicus [2], in the data set filed under Rattus norvegicus [3] and in the data set filed under Rattus norvegicus [4] was 0% each time.

With `NCCCC[C@H](NC(=O)c1ccccc1)C(=O)O`, the Drug release in the data set listed under Rattus norvegicus [1], in the data set listed under Rattus norvegicus [2], in the data set listed under Rattus norvegicus [3] and in the data set listed under Rattus norvegicus [4] was 0% in each case.

In the case of `COc1ccc2cc(C(C)C(=O)N[C@H](C(=O)O)C(C)C)ccc2c1` (stereo partly specified), the Drug release in the data set filed under Rattus norvegicus [1], in the data set listed under Rattus norvegicus [2], in the data set listed under Rattus norvegicus [3] and in the data set filed under Rattus norvegicus [4] was 0% in each case.

For `COc1ccc2cc(C(C)C(=O)N[C@@H](CCCN=C(N)N)C(=O)O)ccc2c1` (stereo partly specified), the Drug release in the data set filed under Rattus norvegicus [1], in the data set filed under Rattus norvegicus [2], in the data set listed under Rattus norvegicus [3] and in the data set filed under Rattus norvegicus [4] was 0% in each case.

Turning to `COc1ccc2cc(C(C)C(=O)N[C@@H](Cc3ccccc3)C(=O)O)ccc2c1` (stereo partly specified), the Drug release in the data set listed under Rattus norvegicus [1], in the data set filed under Rattus norvegicus [2], in the data set listed under Rattus norvegicus [3] and in the data set listed under Rattus norvegicus [4] was 0% throughout.

In the case of `COc1ccc2cc(C(C)C(=O)N[C@@H](CC(C)C)C(=O)O)ccc2c1` (stereo partly specified), the Drug release in the data set listed under Rattus norvegicus [1], in the data set listed under Rattus norvegicus [2], in the data set listed under Rattus norvegicus [3] and in the data set filed under Rattus norvegicus [4] was 0% in each case.

With `COc1ccc2cc(C(C)C(=O)N[C@@H](Cc3ccc(O)cc3)C(=O)NCC(=O)NCC(=O)O)ccc2c1` (stereo in doubt; 1p), the Drug release in the data set filed under Rattus norvegicus [1], in the data set listed under Rattus norvegicus [2], in the data set filed under Rattus norvegicus [3] and in the data set filed under Rattus norvegicus [4] was 0% each time.

Consider `COc1ccc2cc(C(C)C(=O)N[C@@H](Cc3c[nH]c4ccccc34)C(=O)O)ccc2c1` (stereo partly specified), for which the Drug release in the data set filed under Rattus norvegicus [1], in the data set filed under Rattus norvegicus [2], in the data set filed under Rattus norvegicus [3] and in the data set filed under Rattus norvegicus [4] was 0% throughout.

As for `COc1ccc2cc(C(C)C(=O)N[C@@H](CC(C)C)C(=O)NCC(=O)NCC(=O)O)ccc2c1` (stereo in doubt; 1o), the Drug release in the data set listed under Rattus norvegicus [1], in the data set filed under Rattus norvegicus [2], in the data set filed under Rattus norvegicus [3] and in the data set filed under Rattus norvegicus [4] was 0% each time.

In the case of `COc1ccc2c(c1)c(CC(=O)N[C@@H](Cc1ccc(O)cc1)C(=O)O)c(C)n2C(=O)c1ccc(Cl)cc1`, the Drug release in the data set listed under Rattus norvegicus [1], in the data set filed under Rattus norvegicus [2], in the data set filed under Rattus norvegicus [3] and in the data set listed under Rattus norvegicus [4] was 0% in each case.

In the case of `O=C(O)CNC(=O)c1ccccc1` [HIPPURIC ACID], the Drug release in the data set filed under Rattus norvegicus [1], in the data set filed under Rattus norvegicus [2], in the data set listed under Rattus norvegicus [3] and in the data set filed under Rattus norvegicus [4] was 0% throughout.

In the case of `O=C(O)CC[C@H](NC(=O)c1ccccc1)C(=O)O`, the Drug release in the data set listed under Rattus norvegicus [1], in the data set listed under Rattus norvegicus [2], in the data set listed under Rattus norvegicus [3] and in the data set filed under Rattus norvegicus [4] was 0% each time.

The record behind these values is ChEMBL document CHEMBL1125422, “Low molecular weight proteins as carriers for renal drug targeting. Preparation of drug-protein conjugates and drug-spacer derivatives and their catabolism in renal cortex homogenates and lysosomal lysates” (J Med Chem, 1992).
